For series [1], the system named is Neutrophil. Nature of the series: Inhibition of chemotaxis in human neutrophils assessed as inhibition of C5a-induced migration by Boyden chamber assay. Format: functional, cell-based. The procedure, abridged: (§1)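 Donor blood neutrophils (dextran sedimentation, Ficoll-Hypaque, hypotonic lysis; >97% pure), preincubated with compound 15 min at room temperature. 4 × 10^5 cells in upper compartment of blind-well chamber, 3 µm cellulose ester filter. Lower compartment: IL-8 10^-9 M, fMLP 10^-8 M or C5a 10^-9 M. Incubation 37 °C, 45 min. Leading-front distance read at ×400, five fields/filter, duplicates. Net migration = stimulated minus spontaneous. IC50 by nonlinear regression, mean of ≥3 experiments.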

Series [2] is described as follows: Cytotoxicity against human neutrophils assessed as cell viability by ethidium bromide-fluorescein diacetate test. It is filed as cell-based, Neutrophil. Further details: concentration or dose not given beside the values. Particulars: read-out: Activity. The procedure, abridged:
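Neutrophils (2 × 10^6/mL) from healthy donor blood, incubated 2 h at 37 °C in CO2 atmosphere with compounds. Cells then stained with fluorescein diacetate/ethidium bromide in HBSS, 10 min at room temperature. Scored under UV dark-field: green = intact membrane (viable), red nucleus = necrotic; percentage viable cells.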

Series [3] concerns Neutrophil. Nature of the series: Inhibition of chemotaxis in human neutrophils assessed as inhibition of IL8-induced migration by Boyden chamber assay. Format: functional, cell-based. The procedure, abridged: as §1
Series [4] relates to Neutrophil. Nature of the series: Inhibition of chemotaxis in human neutrophils assessed as inhibition of fMLP-induced migration by Boyden chamber assay. It is filed as functional, cell-based. The method, boiled down:
as §1

In series [5] the target is T1, C-X-C chemokine receptor type 2 (Homo sapiens) (UniProt P25025).
T1 sequence (whole entry): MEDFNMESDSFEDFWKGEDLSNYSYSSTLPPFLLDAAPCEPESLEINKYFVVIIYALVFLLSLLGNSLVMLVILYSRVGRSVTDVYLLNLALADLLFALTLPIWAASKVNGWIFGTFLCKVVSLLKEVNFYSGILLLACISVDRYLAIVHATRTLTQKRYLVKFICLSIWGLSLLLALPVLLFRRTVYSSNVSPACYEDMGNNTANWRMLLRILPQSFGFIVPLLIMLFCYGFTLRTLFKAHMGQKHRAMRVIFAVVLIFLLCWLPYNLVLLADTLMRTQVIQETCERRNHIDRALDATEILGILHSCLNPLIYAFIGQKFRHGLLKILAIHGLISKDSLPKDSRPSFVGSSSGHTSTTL
Kind of series: Binding affinity to CXCR2.

The target of series [6] is T2, C-X-C chemokine receptor type 1 (Homo sapiens) (UniProt P25024).
T2 sequence (whole entry): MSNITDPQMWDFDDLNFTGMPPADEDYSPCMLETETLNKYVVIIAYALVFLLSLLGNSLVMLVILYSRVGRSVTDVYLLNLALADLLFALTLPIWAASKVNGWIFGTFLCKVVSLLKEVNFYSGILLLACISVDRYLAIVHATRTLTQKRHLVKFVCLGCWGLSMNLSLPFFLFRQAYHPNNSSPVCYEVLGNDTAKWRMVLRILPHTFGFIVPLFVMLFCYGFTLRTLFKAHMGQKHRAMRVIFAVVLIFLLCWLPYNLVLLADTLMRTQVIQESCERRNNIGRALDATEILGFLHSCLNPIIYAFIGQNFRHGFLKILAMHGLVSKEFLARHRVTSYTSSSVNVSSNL
Kind of series: Binding affinity to CXCR1.

The test system of series [7] is Mus musculus. Kind of series: Inhibition of chemotaxis in zymosan-induced peritonitis Swiss mouse model assessed as number of peritoneal cells per cavity at 3 mg/kg, po pretreated 1 hr before zymosan-challenge measured 4 hrs post inducer challenge (Rvb=31.5+/-1.2 million). It is filed as functional.
For series [8], the system named is Mus musculus. Kind of series: Inhibition of chemotaxis in zymosan-induced peritonitis Swiss mouse model assessed as number of peritoneal granulocytes per cavity at 3 mg/kg, po pretreated 1 hr before zymosan-challenge measured 4 hrs post inducer challenge (Rvb=27.1+/-3.5 million). Format: functional.
The subject of series [9] is Mus musculus. Nature of the series: Inhibition of chemotaxis in zymosan-induced peritonitis Swiss mouse model assessed as peritoneal protein concentration at 3 mg/kg, po pretreated 1 hr before zymosan-challenge measured 4 hrs post inducer challenge (Rvb=1961+/-160 µg/mL).
Series [10] deals with Mus musculus. Kind of series: Inhibition of chemotaxis in zymosan-induced peritonitis Swiss mouse model assessed as number of peritoneal granulocytes per cavity at 50 mg/kg, po pretreated 1 hr before zymosan-challenge measured 4 hrs post inducer challenge (Rvb=27.1+/-3.5 million). It is filed as functional.
Series [11] relates to Mus musculus. Kind of series: Inhibition of chemotaxis in zymosan-induced peritonitis Swiss mouse model assessed as peritoneal protein concentration at 50 mg/kg, po pretreated 1 hr before zymosan-challenge measured 4 hrs post inducer challenge (Rvb=1961+/-[…]). Format: functional.
Series [12] concerns Mus musculus. Nature of the series: Inhibition of chemotaxis in zymosan-induced peritonitis Swiss mouse model assessed as number of peritoneal cells per cavity at 50 mg/kg, po pretreated 1 hr before zymosan-challenge measured 4 hrs post inducer challenge (Rvb=31.5+/-1.2 million). It is filed as functional.

Calls of active or inactive are those of the source. The rule behind the calls is not given here. Bounds are passed on as bounds.

As for `CCN(CC)CCNc1c(C(=O)OC(C)C)c(=O)n(-c2ccccc2)c(=S)n1-c1ccccc1`, the outcome in series [1] and in series [4] was inactive. The viability in series [2] is ≥ 94%. Besides, the IC50 – broadly, the concentration at which inhibition is half-maximal – in series [3] was 0.21 nM.

In the case of `COC(=O)c1c(NCCc2c[nH]c3ccccc23)n(-c2ccccc2)c(=S)n(-c2ccccc2)c1=O`, the viability in [2] was ≥ 94%. For the same compound, the IC50 in series [3] stood at 29.6 nM. Besides, the result in series [4] was inactive.

For `CCOC(=O)c1c(NCCOC)n(-c2ccccc2)c(=S)n(-c2ccccc2)c1=O`, in series [2], the viability was ≥ 94%. Also, the outcome in series [5], in [4] and in series [6] was inactive. In series [3], the IC50 was found to be 1.36 nM.

Turning to `CCOC(=O)c1c(NCCCN(C)C)n(-c2ccccc2)c(=S)n(-c2ccccc2)c1=O`, the viability in series [2] is ≥ 94%. The IC50 in series [3] stood at 3.89 nM. Moreover, in series [4], the result was inactive.

With `CC(=O)c1c(N2CCN(C)CC2)n(-c2ccccc2)c(=S)n(-c2ccccc2)c1=O`, the viability in [2] is ≥ 94%. Besides, the IC50 in series [3] worked out at 14.8 nM. Also, in series [4], the outcome was inactive.

Regarding `CCOC(=O)c1c(NCCNc2ccccc2)n(-c2ccccc2)c(=S)n(-c2ccccc2)c1=O`, in [2], the viability is ≥ 94%. Moreover, the result in [5], in series [4] and in series [6] was inactive. Besides, the IC50 in [3] was determined as 0.61 nM.

In the case of `CC(=O)c1c(NCCN(C)C)n(-c2ccccc2)c(=S)n(-c2ccccc2)c1=O`, in [2], the viability was ≥ 94%. The IC50 in series [3] is 6.86 nM. Further, the result in series [4] was inactive.

Regarding `COC(=O)c1c(NCCN(C)C)n(-c2ccccc2)c(=S)n(-c2ccccc2)c1=O`, in series [2], the viability is ≥ 94%. For the same compound, in series [3], the IC50 is 3.32 nM. Further, the result in series [4] was inactive.

Consider `COC(=O)c1c(NCC(OC)OC)n(-c2ccccc2)c(=S)n(-c2ccccc2)c1=O`, for which the viability in [2] was ≥ 94%. Further, the IC50 in series [3] was determined as 31.2 nM. Also, the result in series [4] was inactive.

For `C[C@@H]1C[C@H]2[C@@H]3CCC4=CC(=O)C=C[C@]4(C)[C@@]3(F)[C@@H](O)C[C@]2(C)[C@@]1(O)C(=O)CO` [DEXAMETHASONE], the Activity in [7] is 22 million; in series [8], 18.5 million; in series [9], 1400 µg/mL.

Take `CCOC(=O)c1c(NCCN(CC)CC)n(-c2ccccc2)c(=S)n(-c2ccccc2)c1=O`: the result in series [1], in [5], in [4] and in series [6] was inactive. Moreover, the viability in series [2] is ≥ 94%. In addition, the values for the Activity in series [10], in series [11] and in [12] were 17.7 million, 1520 µg/mL and 23.8 million, respectively. In series [3], the IC50 amounted to 0.02 nM.

Consider `CCOC(=O)c1c(NCCN2CCCCC2)n(-c2ccccc2)c(=S)n(-c2ccccc2)c1=O`, for which, in [2], the viability is ≥ 94%. Besides, the IC50 in series [3] was 85.4 nM. For the same compound, the outcome in [4] was inactive.

Turning to `CCOC(=O)c1c(NCCc2ccccn2)n(-c2ccccc2)c(=S)n(-c2ccccc2)c1=O`, the viability in series [2] was ≥ 94%. For the same compound, the result in series [5], in [4] and in series [6] was inactive. Moreover, the half-maximal inhibitory concentration (IC50) in series [3] was 0.49 nM.

Regarding `CCOC(=O)c1c(NCCN2CCOCC2)n(-c2ccccc2)c(=S)n(-c2ccccc2)c1=O`, the viability in series [2] was ≥ 94%. Moreover, the IC50 in series [3] was 172 nM. For the same compound, in [4], the outcome was inactive.

With `CC(C)OC(=O)c1c(NCCN(C)C)n(-c2ccccc2)c(=S)n(-c2ccccc2)c1=O`, the result in series [1] and in series [4] was inactive. Further, in [2], the viability was ≥ 94%. For the same compound, the IC50 in series [3] was 0.18 nM.

Consider `CCOC(=O)c1c(NCCN(C)C)n(-c2ccccc2)c(=S)n(-c2ccccc2)c1=O`, for which the outcome in series [1] and in series [4] was inactive. In addition, the viability in series [2] is ≥ 94%. Further, the IC50 in [3] came out at 0.1 nM.

For `CCOC(=O)c1c(NCCC2CCCN2C)n(-c2ccccc2)c(=S)n(-c2ccccc2)c1=O` (stereo unspecified), the viability in [2] was ≥ 94%. For the same compound, the outcome in [5], in series [4] and in [6] was inactive. For the same compound, the half-maximal inhibitory concentration (IC50) in [3] was determined as 1.61 nM.

As to `COC(=O)c1c(NCCc2ccc(S(N)(=O)=O)cc2)n(-c2ccccc2)c(=S)n(-c2ccccc2)c1=O`, the viability in series [2] is ≥ 94%. In addition, the IC50 in series [3] came to 10.8 nM. Further, the result in series [4] was inactive.

The values are drawn from ChEMBL document CHEMBL1136878, “6-amino-4-oxo-1,3-diphenyl-2-thioxo-1,2,3,4-tetrahydropyrimidine-5-carbonyl derivatives as a new class of potent inhibitors of Interleukin-8-induced neutrophil chemotaxis” (Bioorg Med Chem, 2009).
